# Measured values from ChEMBL document CHEMBL1212866, “Synthesis and anti-hepatitis C virus activity of novel ethyl 1H-indole-3-carboxylates in vitro” (Bioorg Med Chem, 2010).
# Columns and labels:
# Hepatitis C virus [1] = test: Antiviral activity against HCV 2a infected in human Huh7.5 cells assessed inhibition of viral entry after 3 days; format: functional, Hepacivirus hominis, genotype 2a, Huh-7
# Summary of the method: (§1)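 Naive Huh-7.5 cells infected with viral particles carrying a subgenomic HCV RNA with a firefly luciferase reporter, then plated in 96-well format with compounds present. Luciferase activity read after three days of incubation. IC50 calculated; single-point lines give % inhibition at 100 µM.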
# [2] = Cytotoxicity against human Huh7.5 cells by celltiter-blue viability assay; format: cell-based; details: Huh-7
# Summary of the method: (§2)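 Huh-7.5 cells exposed to compounds, and viability estimated by CellTiter-Blue, a resazurin reagent that metabolically active cells reduce to fluorescent resorufin (excitation 579 nm, emission 584 nm). TC50 taken as the 50% cytotoxic concentration; the single-point line reflects testing at 50 µM.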
# [3] = Selectivity index, IC50 for human Huh7.5 cells to TC50 for inhibition of HCV 2a entry into human Huh7.5 cells; format: functional, Huh-7
# Summary of the method: (§3)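 Index computed as TC50 divided by IC50. TC50 comes from the CellTiter-Blue viability assay in Huh-7.5 cells. IC50 comes from the luciferase-reporter HCV infection (entry) or replicon (replication) assay in Huh-7.5 cells, read after three days.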
# Hepatitis C virus [4] = test: Antiviral activity against HCV 2a infected in human Huh7.5 cells assessed inhibition of viral replication after 3 days by luciferase assay; format: functional, Hepacivirus hominis, genotype 2a, Huh-7
# Summary of the method: (§4)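 Huh-7.5 cells transfected with an RNA transcript of a replicon carrying a firefly luciferase reporter, then plated in 96-well plates with compounds present. Luciferase activity measured after three days of incubation. IC50 calculated; single-point lines give % inhibition at 100 µM.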
# [5] = Selectivity index, IC50 for human Huh7.5 cells to TC50 for inhibition of HCV 2a replication in human Huh7.5 cells; format: functional, Huh-7; summary of the method: as §3
# Hepatitis C virus [6] = test: Antiviral activity against HCV 2a infected in human Huh7.5 cells assessed inhibition of viral entry at 100uM after 3 days; format: functional, Hepacivirus hominis; details: genotype 2a, Huh-7, 72 h; summary of the method: as §1
# Hepatitis C virus [7] = test: Antiviral activity against HCV 2a infected in human Huh7.5 cells assessed inhibition of viral replication at 100 uM after 3 days by luciferase assay; format: functional, Hepacivirus hominis; details: genotype 2a, Huh-7, 72 h; summary of the method: as §4
# [8] = Cytotoxicity against human Huh7.5 cells at 50 uM by celltiter-blue viability assay; format: cell-based; details: huh-7, 50 µM; summary of the method: as §2
SMILES,TC50 (Hepatitis C virus [1]) [µM],IC50 [2] [µM],Selectivity Index [3],TC50 (Hepatitis C virus [4]) [µM],Selectivity Index [5],inhibition at 100 µM (Hepatitis C virus [6]) [%],inhibition at 100 µM (Hepatitis C virus [7]) [%],Activity [8]
CCOC(=O)c1c(CS(=O)(=O)c2ccccc2)n(C)c2ccc(CN(C)C)cc12,>50,10,>2.6,>50,>5,–,–,–
CCOC(=O)c1c(CS(=O)(=O)c2ccccc2)n(C)c2ccc(CN3CCCC3)cc12,>50,3,>10,>50,>16.7,95,80,Non-toxic
CCOC(=O)c1c(CS(=O)(=O)c2ccccc2)n(C)c2ccc(CN3CCN(C)CC3)cc12,>50,4,>6.3,>50,>12.5,–,–,–
CCOC(=O)c1c(CS(=O)(=O)c2ccccc2)n(C)c2ccc(CN3CCOCC3)cc12,>50,4,>3.6,>50,>12.5,–,–,–
CCOC(=O)c1c(CS(=O)(=O)c2ccccc2)n(C)c2ccc(CN3CCCNCC3)cc12,>50,12,>2.4,>50,>4.2,–,–,–
CCOC(=O)c1c(CS(=O)(=O)c2ccccc2)n(C)c2ccc(Cn3ccnc3)cc12,23,15,4.6,18,1.2,–,–,–
CCOC(=O)c1c(C)n(C)c2ccc(CN(C)C)cc12,>50,3,>6.3,>50,>16.7,–,–,–
CCOC(=O)c1c(C)n(C)c2ccc(CN3CCCC3)cc12,>50,5,>3.8,>50,>10,–,–,–
CCOC(=O)c1c(CSc2ccccc2)n(C)c2cc(Br)c(O)c(CN(C)C)c12 [UMIFENOVIR],12,1,6,15,15,–,–,–
